Experimental data from the EternaBench riboswitch data.

Tested on: MS2 coat protein
Experiment: apparent Kd, MS2 coat protein; higher = weaker binding; RNA-MaP array
Summary of the method: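 Fluorescently labeled MS2 coat protein, from 1.5 nM to 3 μM, was incubated at room temperature with designed RNAs transcribed on an Illumina sequencing chip from sequenced DNA templates. Times ran from 0.8–1.5 h at the lowest concentrations to 10–20 min at the highest, in Tris-HCl pH 7.5 buffer with KCl, MgCl2, BSA, DTT, tRNA and Tween20, with or without input ligand. Each apparent Kd is the median of per-cluster binding-curve fits, and designs with fewer than 10 measured clusters were excluded.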

[1] = designed as: OFF switch for flavin mononucleotide, no ligand
[2] = ligand present: flavin mononucleotide, designed as: OFF switch for flavin mononucleotide
[3] = designed as: ON switch for flavin mononucleotide, no ligand
[4] = ligand present: flavin mononucleotide, designed as: ON switch for flavin mononucleotide
[5] = designed as: ON switch for theophylline, no ligand
[6] = ligand present: theophylline, designed as: ON switch for theophylline

Sequence | apparent Kd [1] [µM] | apparent Kd [2] [µM] | apparent Kd [3] [µM] | apparent Kd [4] [µM] | also measured
AAAAGGGCAGGAUAUACAUGAGGAUCACCCAUGUUAAAGCCAACAAGAAGUUCCACUGGUAGAAGGGCCAUAGA | 0.00889 | 0.00855 |  |  | 
GAUUUACAUGAGGAUCACCCAUGUGAGGAUAUGCCGUACAUCGCGCUCUGAGCUAGUUGCAGAAGGCACAUGAU | 0.0189 | 0.0183 |  |  | 
CGACAUUAAACAUGAGGAUCACCCAUGUGACCCUAUUGUCCAAAGGAUAUCUUAUGAAUAGAGAAAGAGAAGGUUGUAUUCCCA | 0.241 | 0.196 |  |  | 
AACAAAAGGAAGAAGGCAGUUAAACAUGAGGAUCACCCAUGUGGGACGCGGGAAAUCAACGAGACUGAGGAUAUUCAUUAAGAA | 0.00984 | 0.0209 |  |  | 
UACGGUCAUAGAGGAUAUAGAUCGCGCAACGGUUUCGUGGCCCACAUGAGGAUCACCCAUGUUAUCUAGAAGGCUAUGAGUCGC | 0.00682 | 0.0068 |  |  | 
AAUUCCUGUAAGAAGGGCGAUAUACAUGAGGAUCACCCAUGUCGUUGGAUUGAAGAAAAUCAGACGCAGGAUAUUAUUGGGAAC |  |  | 0.0943 | 0.04 | 
CCGGGCAGUUUAGGAUAUACACGUGAUUCAUGCGUAGAAGGAAAUCACAGAAUAGUUUCCUGGACAUGAGGAUCACCCAUGUAG |  |  | 0.252 | 0.147 | 
AUUGCCCAAGGAUAUCUAUUUAGAAACAUGAGGAUCACCCAUGUCAUAAUGUUAGGCUCAAGAGAAGGUGGAAGCU | 0.00833 | 0.00837 |  |  | 
AUGAACAACCAGAAGGCAACGUUGGCCCAAGUUUGAGGAUAUGGACGUGGAAGUUCGCACAUGAGGAUCACCCAUGUAGAUCAG | 0.014 | 0.0128 |  |  | 
AUUGAACAUGAGGAUCACCCAUGUGCGGGUGGUAUAGGAUAUGCAGGAUCCUAAGAGUAAGCAGAAGGAUACACCG |  |  | 0.445 | 0.0334 | 
AUUAGAAUGCGAGGAUAUGGUAAAUUCAUGCAUCCAGAAGGCGCGUCAGUAGAACAUGAGGAUCACCCAUGUGAUUGUUGUGGC | 0.0228 | 0.0269 |  |  | 
CUCCCAAACAAGAAGGGCGUCGAGUACGGUGAACUUGCCACAUAACAUGAGGAUCACCCAUGUACGCAGGAUAUUGGAGCGUUU | 0.138 | 0.234 |  |  | 
ACCCGACAUGAGGAUCACCCAUGUGGUUUCGGUCGAGGAUAUUCAAUCUGAAUUAUGUAGGAAGAAGGCGAUACCC |  |  | 0.173 | 0.078 | 
ACAUGAGGAUCACCCAUGUUUGGGCAAAGAUUGAUUGACACGAGAAGGGCCCGCGUACGUCGUAGGCAGGAUAUCGAGUACCGG | 0.0322 | 0.0311 |  |  | 
GACAGCAUCCGAGGAUAUAUGUACGUAAUCAAACCACAUGAGGAUCACCCAUGUCCUCUAGGUUCAUAGAAGGCGGUUUAGCGU | 0.455 | 0.75 |  |  | 
CUCAGCGGGCUAGGAUAUGGCCUGUGGUUUAGGCCAGAAGGAGCUCACUAAGCACAUGAGGAUCACCCAUGUCUCAAUGCCUGA |  |  | 0.0148 | 0.00884 | 
AGAACCAUAGUAGGAUAUGAGACGUUAUUGGUAACAGAAGGACUAGCUGUAACAUGAGGAUCACCCAUGUGGGCCGGACAGAGG |  |  | 0.0141 | 0.0115 | 
GCUACCACCGCAGGAUAUAAUCGGACACUCGUAGCGUUGCGAACAUGAGGAUCACCCAUGUCUAUUUAGAAGGGCGCAUGGGAU |  |  | 0.0788 | 0.0426 | 
CCCACAAGCACGGCCGCCACUAUAUUAAUUACUGUCCUAGAACAUGAGGAUCACCCAUGUUAAUGUAGGACCGGGUGCGGGCCCG |  |  |  |  | apparent Kd (designed as: OFF switch for tryptophan, no ligand): 0.00957 µM; apparent Kd (ligand present: tryptophan, designed as: OFF switch for tryptophan): 0.0128 µM
AUCUACGUGGGUGAUACCAGCUGGUUAGUACACAUGAGGAUCACCCAUGUGCAGGCAGGCAGCCCUUGGCAGCACCGCAGUGGCU |  |  |  |  | apparent Kd [5]: 0.12 µM; apparent Kd [6]: 0.035 µM
ACACGUGACAAGGAUACCAGCCUGGCUAGUUCAAACCCUCACAUGAGGAUCACCCAUGUAGGCCCUUGGCAGCCUAUAGUCUAAG |  |  |  |  | apparent Kd (designed as: OFF switch for theophylline, no ligand): 0.0319 µM; apparent Kd (ligand present: theophylline, designed as: OFF switch for theophylline): 0.0839 µM

Sequence | apparent Kd [1] [µM] | apparent Kd [2] [µM] | apparent Kd [3] [µM] | apparent Kd [4] [µM] | also measured
AGCGUGUAAGGAUAUCCAAUUGAUGGGAGCGGAUCUUCCCAGGAGAAGGUACAUGAGGAUCACCCAUGUGGCGC | 0.0372 | 0.035 |  |  | 
UUAGUAACCACAGGAUAUGCGGACGGGUGAAGGGCAGAAGGGUGGGAGUGCACAUGAGGAUCACCCAUGUAACACGCCAUAUUU |  |  | 0.0177 | 0.00865 | 
AACUUUCCCUAGAAGGUCGUGUUACAACAUGAGGAUCACCCAUGUCGCCCUAGGGCUGCUGCCGCGAAGGAUAUAGGUCCGGAG |  |  | 0.00577 | 0.00532 | 
ACCCACAGAGGAUAUACAGCGAAACCUCAUAUUAAAUAUUCACAUGAGGAUCACCCAUGUAGAAGGCUGGAGAA | 0.0109 | 0.0388 |  |  | 
GAAUGGAAAGGAUAUCGCUGUUCUGACAUGAGGAUCACCCAUGUACGUGUUAGCUUGUUUCGAGAAGGUUCCACUC | 0.0156 | 0.0218 |  |  | 
ACUCCGUCGUAGAAGGGAAAAUGCUUGGCGUCUCUCGGGUACAUGAGGAUCACCCAUGUUACGGUUCAGGAUAUACAGACUGCU | 0.0105 | 0.0106 |  |  | 
CUGUUUGGAGAGGAUAUGUCGGGAAGCUAAUCAACAGAAGGCUCAACAUGAGGAUCACCCAUGUCGGGUGCGUA | 0.0168 | 0.0491 |  |  | 
ACGGGUGACAAGAAGGGCUAGGUAACAUGCCGUAGACUAGAAUAACAUGAGGAUCACCCAUGUAAGCAGGAUAUUGUAUAAUAA |  |  | 0.156 | 0.0528 | 
UCAAGCAUGGAGAAGGCCCGGGUUGACACGUCGGGAGGAUAUCCAGACUCACAUGAGGAUCACCCAUGUUAUUGCGGCGACUCC | 0.0403 | 0.057 |  |  | 
GUCGGAGUGGAGAAGGCGCCAACGUAAGCGCGGCGAGGAUAUCCCUACCCUACAUGAGGAUCACCCAUGUCGACGAGAGUAUCG |  |  | 0.0113 | 0.00799 | 
CACAUGUAAGGAUAUAGUGAACUAAAGCAACUAGAUGUAAACUAGAAGGUACAUGAGGAUCACCCAUGUAAAGG | 0.0173 |  |  |  | 
GACAGCGAAGGAUAUACAUGAGGAUCACCCAUGUCUCACUAACGUAGCCGCGGGUAAUGUAGAAGGUCGCGAUG | 0.191 | 0.0654 |  |  | 
UGCUAAAGUGAGAAGGGUGGACCACUCAUCGAGUAUGACACAUGAGGAUCACCCAUGUACGCUCCACAGGAUAUCAAAUUGAGG |  |  | 0.156 | 0.0288 | 
AGCAUGACAGCAGGAUAUGCGAACAGAAAUAGUGCAGAAGGGCUUUACACAUGAGGAUCACCCAUGUCCGCAAGGAUGCGUAUG |  |  | 0.0411 | 0.0194 | 
CACUGACAUGAGGAUCACCCAUGUCUCCUGCUUGUAGGAUAUAGGUGGUCGCUGGACAGUCUAGAAGGACAUGUAA |  |  | 0.0547 | 0.0495 | 
GUUGUCAUCCAAGGAUAUUGUAAAAGGAGUGGGCAAGAAGGUGGAGAGCAUUGAUGAAGGUACACAUGAGGAUCACCCAUGUUC |  |  | 0.0336 | 0.0148 | 
GAAUCUACAAACGAUACCAGAUCCGGCUGCCACAUGAGGAUCACCCAUGUCUAGCGACUCAUCCCUUGGCAGCGUGUGCAUCCCG |  |  |  |  | apparent Kd [5]: 0.508 µM; apparent Kd [6]: 0.781 µM
GAAAAUACAUGAGGAUCACCCAUGUGGUGGCGUCAGAUUGGUUAGGAUAUCUUGGCGGGAUACUGAGAGAAGGAACUUUGAAGG | 0.181 | 0.136 |  |  | 
CUUCGGCCCAGGGAGAUGACCACAUGAGGAUCACCCAUGUACAGAAGGAGUAUCGGUAGGCCAUACUAGGAUAUGUGAAUAGAC |  |  | 0.0258 | 0.0314 | 
UUGAACAUGAGGAUCACCCAUGUGGAUGAUACCAGCUAAAACAUAAGCCCUUGGCAGCAUUAAAAUGAAAUAUCGAAAAGGAAAG |  |  |  |  | apparent Kd [5]: 0.143 µM; apparent Kd [6]: 0.0549 µM
